Several values for one entry are separate records, joined by “and”; a condition that tells them apart may be missing. Equal values may be shown once.

From paper PMC13077713 (Journal of medicinal chemistry, 2025) come the findings set out here.

Data set [1] deals with HBc in HepAD38 cells. Kind of data set: Confocal microscopy, nucleo-cytoplasmic distribution of HBc in HepAD38 cells. Format: cell-based, Hepatitis B virus (HBV). The conditions noted are these: increasing concentration, 72 h.
Data set [2] relates to human peripheral blood mononuclear (PBM) cells. Description: Cytotoxicity, CellTiter 96 cell proliferation assay, PBM cells. Format: cell-based. Conditions: read-out: Cytotoxicity, CC50 PBM; PBM cells.
Data set [3] has as its system human T lymphoblast (CEM) cells. Description: Cytotoxicity, CellTiter 96 cell proliferation assay, CEM cells. Format: cell-based. Conditions: read-out: Cytotoxicity, CC50 CEM; CEM cells.
The target in data set [4] is T1, Cp149 dimers (Hepatitis B virus genotype D subtype ayw, UniProt P03146). Kind of data set: Cryo-electron microscopy classification of Cp149 capsids assembled with CAM. Format: biochemical, Hepatitis B virus (HBV). Conditions: 90 μM, 30 μM subunits. In outline:
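Cp149 was expressed in E. coli BL21 and purified as capsids. These were dissociated with 3 M urea and taken to subunits by SEC. Assembly was triggered manually by mixing 30 μM (1 mg/ml) dimers in 1 mM DTT, 20 mM Tris-HCl pH 7.5 with 200 mM ammonium acetate, with or without 90 μM CAM (ρ = 3). Samples were concentrated 11-fold, imaged by cryo-EM, and particles 2D-classified.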

Data set [5] has as its target T1, Cp149 dimers.
In data set [6] the test system is human hepatocellular carcinoma (HepG2) cells. Kind of data set: Cytotoxicity, CellTiter 96 cell proliferation assay, HepG2 cells. Conditions: read-out: Cytotoxicity, CC50 HepG2; HepG2 cells. The class given is cell-based.
The target of data set [7] is T1, Cp149 dimers. Description: Static SAXS of Cp149 capsid assembly in the presence of CAM. The conditions noted are these: ρ = 3, undiluted sample, 30 μM dimers; 1.54 cm^−1 without CAM. Format: biochemical, Hepatitis B virus (HBV).
In data set [8] the test system is HBV DNA production in HepAD38 cells. Description: Anti-HBV activity. The class given is cell-based, Hepatitis B virus (HBV).
The test system of data set [9] is HBV-infected HepG2-NTCP cells. Format: cell-based.
Data set [10] relates to HBV-infected HepG2-NTCP cells. The class given is cell-based. The conditions noted are these: post-infection treatment.
For data set [11], the target named is preassembled HBV capsids (Cp149 protein) (Hepatitis B virus genotype D subtype ayw, UniProt P03146). The conditions noted are these: 20 μM CAM.
preassembled HBV capsids (Cp149 protein), sequence (P03146 1-149): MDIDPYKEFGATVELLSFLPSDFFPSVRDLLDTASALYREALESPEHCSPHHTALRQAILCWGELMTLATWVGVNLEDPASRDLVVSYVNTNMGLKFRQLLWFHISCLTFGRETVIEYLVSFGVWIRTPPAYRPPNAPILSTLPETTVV
Data set [12] concerns African green monkey kidney (Vero) cells. Kind of data set: Cytotoxicity, CellTiter 96 cell proliferation assay, Vero cells. Format: cell-based. The conditions noted are these: read-out: Cytotoxicity, CC50 Vero; Vero cells.

T1 sequence (P03146 1-149): as above

Consider `Cc1c(C(=O)C(=O)NCc2cn(CCCCCCCCCCCCCCn3cc(CNC(=O)C(=O)c4c(C)c(C(=O)Nc5ccc(F)c(F)c5)n(C)c4C)nn3)nn2)c(C)n(C)c1C(=O)Nc1ccc(F)c(F)c1` [Compound 6e, 4,4’-(2,2’-(((Tetradecane-1,14-diylbis(1H-1,2,3-triazole-1,4-diyl))bis(methylene))bis(azanediyl))bis(2-oxoacetyl))bis(N-(3,4-difluorophenyl)-1,3,5-trimethyl-1H-pyrrole-2-carboxamide)], for which, in data set [1], the “levels of HBc inside the nucleus” value is reported as “clear decrease in the levels of HBc inside the nucleus”. In addition, in data set [2], the CC50 (in general, the concentration giving 50% cytotoxicity) is above 100 µM. In data set [3], the CC50 is above 100 µM. Besides, the “capsids that displayed defects (single-particle analysis)” value in [4] is reported as “approximately 45%”. Besides, in data set [5], the “Associated timescale of Rgw” value was 131 ± 21 ms; the “Associated timescale of 〈N〉w” value stood at 633 ± 77 ms; the “Rgw (mean radius of gyration, plateau)” value is given as 142 ± 0.3 Å; the “Subunit binding energies −Δg” value is reported as 9.5 kT. The “〈N〉w∞ (mean aggregation number at equilibrium)” value in data set [5] was 126 and 126 ± 3. Moreover, the half-maximal cytotoxic concentration (CC50) in data set [6] is above 100 µM. The “SAXS intensity at zero angle I(0)” value in [7] came out at 1.32 cm⁻¹. For the same compound, the “times more potent than reference compound GLP-26” value in [8] (HepAD38 EC50 vs GLP-26) amounted to 80 times. The EC50 (as a rule, the concentration needed to bring the measured effect to its halfway point) in [8] (read-out: Anti-HBV activity EC50, HBV DNA production, HepAD38 cells) is 0.1 nM. The EC90 (usually the concentration needed for an effect of 90%) in data set [8] (read-out: Anti-HBV activity EC90, HBV DNA production, HepAD38 cells) is 9 ± 0.2 nM. Moreover, the “HBeAg EC50 compared to GLP-26 or GLS-4” value in data set [9] is reported as “nearly eight-fold lower”. For the same compound, in data set [10], the “fold more potent than GLP-26 at inhibiting HBV virion production” value turned out to be 10 fold and the “fold more potent than GLP-26 at inhibiting HBeAg biogenesis” value worked out at 10 fold. For the same compound, the “Radius (DLS, table)” value in data set [11] (7.5 μM Cp149, 30 min, 1% DMSO control 24.6 ± 3.4) was found to be 214 ± 61.3 nM. In data set [11] (7.5 μM Cp149, 30 min, 1% DMSO control 32.3 ± 18.6), the “PD (polydispersity)” value was “Multimodal distribution”. For the same compound, the “average particle radius (DLS, text)” value in data set [11] (1% DMSO control 24.6 nm) is 214 nm. Further, in data set [12], the cytotoxic concentration (CC50) was above 100 µM.
